Reference: ChEMBL document CHEMBL1134945, “Synthesis and structure-activity relationships of aminoalkylazetidines as ORL1 receptor ligands” (Bioorg Med Chem Lett, 2002)

Assays:
[1] = biological target: T1, Delta-type opioid receptor (Homo sapiens, UniProt P41143); assay: Binding affinity at human opioid receptor delta 1 was determined by using [3H]diprenorphine radioligand in CHO cell membranes at a concentration of 0.8 nM
Summary of the method: (§1)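 Ki from competition binding with [3H]diprenorphine on membranes of CHO cells expressing the respective human opioid receptor; means of 2–3 independent determinations.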

Mu-type opioid receptor = Mu-type opioid receptor (Homo sapiens, UniProt P35372); assay: Binding affinity at human opioid receptor mu 1 was determined by using [3H]diprenorphine radioligand in CHO cell membranes at a concentration of 0.12 nM; summary of the method: as §1
Sequence of Mu-type opioid receptor (P35372 whole entry): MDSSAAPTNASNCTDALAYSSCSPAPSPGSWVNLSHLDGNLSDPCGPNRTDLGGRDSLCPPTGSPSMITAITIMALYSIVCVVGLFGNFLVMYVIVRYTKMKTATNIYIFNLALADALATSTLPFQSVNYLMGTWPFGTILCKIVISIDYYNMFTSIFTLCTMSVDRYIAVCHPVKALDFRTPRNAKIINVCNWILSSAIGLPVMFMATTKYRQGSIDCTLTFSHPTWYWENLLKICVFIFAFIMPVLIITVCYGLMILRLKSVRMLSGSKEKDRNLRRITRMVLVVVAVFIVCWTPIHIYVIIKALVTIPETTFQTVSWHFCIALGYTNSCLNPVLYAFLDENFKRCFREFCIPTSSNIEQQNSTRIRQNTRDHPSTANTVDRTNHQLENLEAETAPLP

[2] = biological target: Kappa-type opioid receptor (Homo sapiens, UniProt P41145); assay: Binding affinity at human opioid receptor kappa 1 was determined by using [3H]diprenorphine radioligand in CHO cell membranes at a concentration of 0.31 nM; summary of the method: as §1
Sequence of Kappa-type opioid receptor (P41145 whole entry): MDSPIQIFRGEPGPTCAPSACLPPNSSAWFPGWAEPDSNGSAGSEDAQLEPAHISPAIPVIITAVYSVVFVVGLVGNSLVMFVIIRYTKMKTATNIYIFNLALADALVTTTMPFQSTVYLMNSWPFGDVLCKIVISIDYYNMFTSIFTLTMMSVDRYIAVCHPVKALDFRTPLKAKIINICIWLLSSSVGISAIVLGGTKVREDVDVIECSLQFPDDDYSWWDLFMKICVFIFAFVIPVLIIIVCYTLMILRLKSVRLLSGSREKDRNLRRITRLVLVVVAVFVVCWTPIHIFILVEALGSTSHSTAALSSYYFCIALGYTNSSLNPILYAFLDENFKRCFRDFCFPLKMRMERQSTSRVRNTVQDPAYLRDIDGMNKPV

Nociceptin receptor [3] = biological target: T2, Nociceptin receptor (Homo sapiens, UniProt P41146); assay: Functional [35S]GTP-gamma-S, binding for human ORL1 receptor carried out in CHO cell membranes.; assay type: cell-based; conditions: filed as agonist
T2 sequence (P41146 whole entry): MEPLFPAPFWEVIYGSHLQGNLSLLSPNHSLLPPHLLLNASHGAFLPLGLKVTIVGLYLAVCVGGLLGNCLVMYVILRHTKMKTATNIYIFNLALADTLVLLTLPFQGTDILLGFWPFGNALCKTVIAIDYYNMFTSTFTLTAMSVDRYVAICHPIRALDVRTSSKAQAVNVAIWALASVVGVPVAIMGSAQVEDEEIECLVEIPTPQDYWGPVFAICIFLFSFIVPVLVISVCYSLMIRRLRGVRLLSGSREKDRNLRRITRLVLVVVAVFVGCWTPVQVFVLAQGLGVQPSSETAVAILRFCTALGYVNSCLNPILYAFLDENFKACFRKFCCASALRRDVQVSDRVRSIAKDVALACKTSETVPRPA
Summary of the method: (§2)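 [35S]GTPγS binding on membranes of CHO cells expressing human ORL1, 1 h incubation before assay start. Agonist: raises [35S]GTPγS binding. Antagonist: no effect on basal binding but blocks the Nociceptin-induced rise.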

Nociceptin receptor [4] = biological target: T2, Nociceptin receptor; assay: Binding affinity at human ORL1 receptor was determined by using [125I]nociceptin radioligand in Chinese hamster ovary (CHO) cell membranes at a concentration of 23 pM
Summary of the method: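 Competition binding against [125I]Nociceptin on membranes of CHO cells expressing human ORL1; Ki derived; means of 2–3 independent determinations.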

[5] = biological target: T1, Delta-type opioid receptor; assay: Binding affinity at human Opioid receptor delta 1 was determined by using [3H]diprenorphine radioligand in CHO cell membranes at a concentration of 0.8 nM; summary of the method: as §1
Nociceptin receptor [6] = biological target: T2, Nociceptin receptor; assay: Compound was evaluated for functional [35S]GTP-gamma-S, binding for human ORL1 receptor carried out in CHO cell membranes; Compound acts as Antagonist; assay type: cell-based; conditions: filed as antagonist; summary of the method: as §2
Nociceptin receptor [7] = biological target: T2, Nociceptin receptor; assay: Concentration of compound that inhibits the binding of human ORL1 receptor in CHO cell membranes in the presence of [125I]nociceptin radioligand at a concentration of 10 uM
Nociceptin receptor [8] = biological target: T2, Nociceptin receptor; assay: Compound was evaluated for functional [35S]GTP-gamma-S, binding for human ORL1 receptor carried out in CHO cell membranes; Compound acts as Agonist; assay type: cell-based; conditions: filed as agonist; summary of the method: as §2

T1 sequence (P41143 whole entry): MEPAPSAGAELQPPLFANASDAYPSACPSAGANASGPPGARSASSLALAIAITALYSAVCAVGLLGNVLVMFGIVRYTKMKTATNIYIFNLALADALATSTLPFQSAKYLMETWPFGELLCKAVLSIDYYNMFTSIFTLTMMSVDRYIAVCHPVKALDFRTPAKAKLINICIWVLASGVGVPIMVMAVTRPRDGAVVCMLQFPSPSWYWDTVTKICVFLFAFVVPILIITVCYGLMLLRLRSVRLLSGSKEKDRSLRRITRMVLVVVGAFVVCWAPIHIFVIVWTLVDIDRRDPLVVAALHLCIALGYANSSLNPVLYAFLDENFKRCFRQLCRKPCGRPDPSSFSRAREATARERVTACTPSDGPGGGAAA

Ki [1] [µM]	Ki (Mu-type opioid receptor) [µM]	Ki [2] [µM]	Activity (Nociceptin receptor [3])	Ki (Nociceptin receptor [4]) [µM]	Ki [5] [µM]	Activity (Nociceptin receptor [6])	inhibition (Nociceptin receptor [7]) [%]	Activity (Nociceptin receptor [8])	Compound
3.31	0.516	0.641	Agonist	0.014					N[C@H](c1cccc(C(F)(F)F)c1)[C@H]1CCN1C(c1ccccc1)c1ccccc1
			Agonist						N[C@@H](c1cccc(C(F)(F)F)c1)[C@@H]1CCN1C(c1ccccc1)c1ccccc1 (stereo in doubt; (+)-1a) [listing 1 of 2 here]
7.58	2.15	3.91		0.772					CCCCCC(c1ccccc1)N1CC[C@H]1[C@@H](N)c1cccc(Cl)c1 (stereo not given in full)
7.43	2.18	2.24		0.684					N[C@H](c1cccc(Cl)c1)[C@@H]1CCN1C(c1ccc(F)cc1)c1ccc(F)cc1
5.01	3.45	3.25		3.22					N[C@H](c1cccc(Cl)c1)[C@@H]1CCN1C(c1ccc(Cl)cc1)c1ccc(Cl)cc1
	1.49	2.86		0.185	3.91	Antagonist			CCCCCCC(c1ccccc1)N1CC[C@H]1[C@H](N)c1cccc(Cl)c1 (stereo not given in full)
							3		Cc1cccc([C@H](N)[C@@H]2CCN2C(c2ccccc2)c2ccccc2)c1
8.05	1.81	3.43	Agonist	0.03					CCCCC(c1ccccc1)N1CC[C@H]1[C@H](N)c1cccc(Cl)c1 (stereo not given in full)
8.34	1.65	1.23		0.037					N[C@@H](c1cccc(Cl)c1)[C@@H]1CCN1C(c1ccccc1)c1ccccc1
7.72	5.4	2.77		7.22					N[C@@H](c1ccc(Oc2ccccc2)cc1)[C@@H]1CCN1C(c1ccccc1)c1ccccc1
			Agonist						N[C@@H](c1cccc(C(F)(F)F)c1)[C@@H]1CCN1C(c1ccccc1)c1ccccc1 (stereo in doubt; (+\-)-1) [listing 1 of 2 here]
2.92	1.77	0.997	Agonist	0.191					N[C@@H](c1cccc(F)c1)[C@@H]1CCN1C(c1ccccc1)c1ccccc1
11.2	3.98	4.22		0.049				Agonist	CCCCC(c1cc(F)cc(F)c1)N1CC[C@H]1[C@H](N)c1cccc(Cl)c1 (stereo not given in full)
11	6.09	3.57		0.236					N[C@@H](c1cccc(C(F)(F)F)c1)[C@@H]1CCN1C(c1ccccc1)c1ccccc1 (stereo in doubt; (+)-1a) [listing 2 of 2 here]
2.71	7.16	6.04	Agonist	0.42					N[C@H](c1cccc(Cl)c1)[C@@H]1CCN1C(c1cccc(Cl)c1)c1cccc(Cl)c1
31.8	9.67	4.26		1.34					CCCCC(CCCC)N1CC[C@H]1[C@@H](N)c1cccc(Cl)c1
							45		COc1cccc([C@H](N)[C@@H]2CCN2C(c2ccccc2)c2ccccc2)c1
8.71	1.6	2.13	Agonist	0.026					CCCCC(c1cccc(F)c1)N1CC[C@H]1[C@H](N)c1cccc(Cl)c1 (stereo not given in full)
0.634	0.152	0.15	Agonist	0.058					Cc1ccc([C@H](N)[C@@H]2CCN2C(c2ccccc2)c2ccccc2)cc1F

Ki [1] [µM]	Ki (Mu-type opioid receptor) [µM]	Ki [2] [µM]	Activity (Nociceptin receptor [3])	Ki (Nociceptin receptor [4]) [µM]	Ki [5] [µM]	Activity (Nociceptin receptor [6])	inhibition (Nociceptin receptor [7]) [%]	Activity (Nociceptin receptor [8])	Compound
39.1	10.6	4.1		1.06					CC(c1ccccc1)N1CC[C@H]1[C@@H](N)c1cccc(Cl)c1 (stereo not given in full)
16.5	6.02	7.17	Agonist	0.079					CCCC(c1ccccc1)N1CC[C@H]1[C@H](N)c1cccc(Cl)c1 (stereo not given in full)
8.82	2.25	3.68		0.745					CCCCC(c1ccccc1)N1CC[C@H]1[C@@H](N)c1cccc(Cl)c1 (stereo not given in full)
4.98	1.59	1.94		1.02					CCCCCCC(c1ccccc1)N1CC[C@H]1[C@@H](N)c1cccc(Cl)c1 (stereo not given in full)
9.53	4.25	4.01	Agonist	0.105					N[C@@H](c1cc(F)cc(F)c1)[C@@H]1CCN1C(c1ccccc1)c1ccccc1
12.3	4.71	4.12		0.68					CCCCC(c1cccc(F)c1)N1CC[C@H]1[C@@H](N)c1cccc(Cl)c1 (stereo not given in full)
1.44	0.586	0.607	Agonist	0.152					N[C@@H](c1ccc(Cl)cc1)[C@@H]1CCN1C(c1ccccc1)c1ccccc1
4.99	2.5	1.48		2.53					N[C@H](c1cccc(Cl)c1)[C@@H]1CCN1C(c1ccc(Br)cc1)c1ccc(Br)cc1
4.79	4.32	3.53	Agonist	0.064					N[C@H](c1cccc(Cl)c1)[C@@H]1CCN1C(c1cccc(F)c1)c1cccc(F)c1
2.92	0.865	1.34		0.198					COc1ccc([C@H](N)[C@@H]2CCN2C(c2ccccc2)c2ccccc2)cc1
5.01	0.801	1.84		1.14					Cc1ccc(C(c2ccc(C)cc2)N2CC[C@H]2[C@H](N)c2cccc(Cl)c2)cc1
10.1	4.13	2.94		0.367					CCCC(c1ccccc1)N1CC[C@H]1[C@@H](N)c1cccc(Cl)c1 (stereo not given in full)
6.09	1.97	1.63		0.031					N[C@@H](c1cccc(C(F)(F)F)c1)[C@@H]1CCN1C(c1ccccc1)c1ccccc1 (stereo in doubt; (+\-)-1) [listing 2 of 2 here]
22.4	8.07	13.1		0.57					CCC(c1ccccc1)N1CC[C@H]1[C@@H](N)c1cccc(Cl)c1 (stereo not given in full)
9.37	5.55	6.49		0.347					CCCCC(c1cc(F)cc(F)c1)N1CC[C@H]1[C@@H](N)c1cccc(Cl)c1 (stereo not given in full)
1.86	0.488	0.66		0.094					Cc1ccc([C@H](N)[C@@H]2CCN2C(c2ccccc2)c2ccccc2)cc1
5.96	1.94	2.99		0.034					CCCCCC(c1ccccc1)N1CC[C@H]1[C@H](N)c1cccc(Cl)c1 (stereo not given in full)
				2.59					N[C@H](c1cccc(Cl)c1)[C@@H]1CCN1C(c1cccc(C(F)(F)F)c1)c1cccc(C(F)(F)F)c1
22.4	7.22	7.72	Agonist	0.094					CCC(c1ccccc1)N1CC[C@H]1[C@H](N)c1cccc(Cl)c1 (stereo not given in full)
